Experimental data reported in ChEMBL document CHEMBL1641602, “Quinolones as HCV NS5B polymerase inhibitors” (Bioorg Med Chem Lett, 2011).

Key:
[1] = Inhibition of Hepatitis C virus 1b BK NS5B Cdelta21 polymerase by scintillation proximity assay; set-up: species or system Hepatitis C virus (isolate BK)
Hepatitis C virus [2] = assay: Antiviral activity against HCV 1b infected in human HuH7 cells assessed as total viral RNA level after 48 hrs by RT-qPCR analysis; format: functional, organism-based, Hepacivirus hominis, genotype 1b, Huh-7
Summary of the method: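 Huh7/Clone A genotype 1b replicon cells, seeded at 40,000 per well in growth medium without G418, incubated overnight at 37 °C, 5% CO2. Compounds serially diluted in DMSO (final 0.5%), seven concentrations in triplicate, 48 h at 37 °C. Total RNA extracted and replicon RNA quantified by TaqMan RT-qPCR, normalized to untreated cells (100%).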

[3] = Cytotoxicity against human HuH7 cells; format: cell-based, Huh-7
[4] = system: RNA-directed RNA polymerase (Hepacivirus hominis), O39930 [P495L]; assay: Inhibition of HCV 1b BK NS5B polymerase NNI-1 allosteric site P495L mutant by scintillation proximity assay relative to wild-type; conditions: Hepatitis C virus (isolate BK)
Summary of the method: (§1)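 SPA polymerase assay at 22 °C: 50 nM genotype 1b BK NS5B (C-terminal 21-residue deletion), mutant and wild-type, preincubated with inhibitor in pH 7.5 Tris buffer with MgCl2, DTT, KCl, BSA and 5% DMSO. Started with [3H]UTP, 1 µM UTP, biotinylated oligo(rU12) and poly(rA); stopped at 120 min with streptavidin SPA beads, then CsCl, then counted. Fold-change in inhibition over wild-type.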

[5] = system: RNA-directed RNA polymerase (Hepacivirus hominis), O39930 [M423F]; assay: Inhibition of HCV 1b BK NS5B polymerase NNI-2 allosteric site M423F mutant by scintillation proximity assay relative to wild-type; conditions: Hepatitis C virus (isolate BK); summary of the method: as §1
Hepatitis C virus [6] = assay: Antiviral activity against HCV 1a infected in human HuH7 cells assessed as total viral RNA level after 48 hrs by RT-qPCR analysis; format: functional, organism-based, Hepacivirus hominis; conditions: subtype 1a, Huh-7, 48 h
[7] = Hepatitis C virus, genotype 1b, Huh-7, 48 h, read-out: EC50

Sequence of RNA-directed RNA polymerase (Hepacivirus hominis), O39930 [M423F] (O39930 entry or part of it M423F): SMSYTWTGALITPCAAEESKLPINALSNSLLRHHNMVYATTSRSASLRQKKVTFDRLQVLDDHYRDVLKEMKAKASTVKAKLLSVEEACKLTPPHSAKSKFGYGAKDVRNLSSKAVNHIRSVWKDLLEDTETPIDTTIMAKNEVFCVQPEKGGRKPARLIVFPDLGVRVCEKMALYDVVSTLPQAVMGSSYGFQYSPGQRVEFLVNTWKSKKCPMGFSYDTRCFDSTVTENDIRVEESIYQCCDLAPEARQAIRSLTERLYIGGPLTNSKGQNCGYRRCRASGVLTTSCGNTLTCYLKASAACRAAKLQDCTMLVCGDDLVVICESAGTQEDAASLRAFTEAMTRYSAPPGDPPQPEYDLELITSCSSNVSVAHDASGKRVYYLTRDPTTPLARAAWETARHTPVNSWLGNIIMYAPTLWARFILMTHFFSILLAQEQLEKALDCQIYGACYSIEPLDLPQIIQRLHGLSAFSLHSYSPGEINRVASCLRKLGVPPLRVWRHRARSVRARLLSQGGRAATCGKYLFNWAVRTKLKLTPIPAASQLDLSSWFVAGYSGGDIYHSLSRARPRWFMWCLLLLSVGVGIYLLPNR
Sequence of RNA-directed RNA polymerase (Hepacivirus hominis), O39930 [P495L] (O39930 entry or part of it P495L): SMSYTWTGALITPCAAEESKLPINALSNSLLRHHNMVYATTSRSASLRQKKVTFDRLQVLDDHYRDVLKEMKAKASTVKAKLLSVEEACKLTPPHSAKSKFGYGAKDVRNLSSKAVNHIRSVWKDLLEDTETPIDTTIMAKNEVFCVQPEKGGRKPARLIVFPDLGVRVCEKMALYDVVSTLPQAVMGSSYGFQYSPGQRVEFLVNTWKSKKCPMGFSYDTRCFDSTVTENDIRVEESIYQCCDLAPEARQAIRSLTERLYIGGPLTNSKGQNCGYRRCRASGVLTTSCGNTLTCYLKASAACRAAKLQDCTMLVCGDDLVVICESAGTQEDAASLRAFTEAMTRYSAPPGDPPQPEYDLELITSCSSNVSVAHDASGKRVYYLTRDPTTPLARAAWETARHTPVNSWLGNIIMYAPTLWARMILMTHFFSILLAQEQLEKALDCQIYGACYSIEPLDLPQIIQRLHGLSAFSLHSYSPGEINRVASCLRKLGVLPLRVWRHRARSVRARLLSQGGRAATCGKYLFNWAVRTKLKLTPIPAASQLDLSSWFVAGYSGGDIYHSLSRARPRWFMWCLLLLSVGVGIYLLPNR

SMILES | IC50 [1] [µM] | EC50 (Hepatitis C virus [2]; [7]) [µM] | GI50 ([3]; HuH7 cells, read-out: GI50) [µM] | EC50 (Hepatitis C virus [2]; huh-7) | GI50 ([3]; huh-7) | fold change (FC) [4] | fold change (FC) [5] | EC50 (Hepatitis C virus [6]) [µM]
COc1cc2c(=O)c(C(=O)c3ccc(C)cc3)cn(Cc3ccc(C(C)(C)C)cc3)c2cc1OC | 0.68 | 9.5 | > 25 | – | – | – | – | –
O=C(NCc1ccc(Cl)cc1)c1cn(Cc2ccc(Cl)cc2)c2cc(N3CCOCC3)c(F)cc2c1=O | 16 | – | – | Not Active | Not Active | – | – | –
COc1cc2c(=O)c(C(=O)c3ccc(C)cc3)cn(CC3CCCCC3)c2cc1OC | 9 | 38 | 22 | – | – | – | – | –
COc1cc2c(=O)c(S(=O)(=O)CCc3ccc(Cl)cc3)cn(Cc3ccccc3)c2cc1OC | > 150 | – | – | Not Active | Not Active | – | – | –
COc1cc2c(=O)c(C(=O)c3ccc(C)cc3)cn(Cc3ccc(C(C)C)cc3)c2cc1OC | 1.15 | 11.7 | 15.5 | – | – | 1 | > 200 | –
CN1CCN(c2cc3c(cc2F)c(=O)c(NC(=O)Cc2ccc(Cl)cc2)cn3Cc2ccccc2)CC1 | 2 | – | – | Not Active | Not Active | – | – | –
COc1cc2c(=O)c(C(=O)c3ccc(C)cc3)cn(Cc3ccccc3)c2cc1OC | 170 | – | – | Not Active | Not Active | – | – | –
COc1cc2c(=O)c(C(=O)c3ccc(C)cc3)cn(Cc3ccc(S(N)(=O)=O)cc3)c2cc1OC | 0.85 | > 50 | > 25 | – | – | – | – | –
CN1CCN(c2cc3c(cc2F)c(=O)c(NC(=O)NCc2ccccc2)cn3Cc2ccccc2)CC1 | 26 | – | – | Not Active | Not Active | – | – | –
COc1cc2c(=O)c(C(=O)OCc3cccc(C)c3)cn(Cc3ccc(C(F)(F)F)cc3F)c2cc1OC | 0.06 | 1.2 | 7.3 | – | – | – | – | –
O=C(OCc1ccc(Cl)cc1)c1cn(Cc2ccc(Cl)cc2)c2cc(N3CCNCC3)c(F)cc2c1=O | 0.01 | 0.12 | 1.1 | – | – | – | – | 0.41
COc1cc2c(=O)c(C(=O)c3ccc(C)cc3)cn(Cc3ccc(Cl)c(Cl)c3)c2cc1OC | 1.1 | – | – | Not Active | Not Active | – | – | –
COc1cc2c(=O)c(C(=O)OCc3ccc(Cl)cc3)cn(Cc3ccc(Cl)cc3)c2cc1OC | 0.02 | 1.2 | 28.3 | – | – | – | – | –
COc1cc2c(=O)c(C(=O)c3ccc(C)cc3)cn(Cc3ccc(C(F)(F)F)cc3F)c2cc1OC | 0.41 | > 12 | > 25 | – | – | – | – | –
COc1cc2c(=O)c(C(=O)OCc3ccc(C)cc3)cn(Cc3ccc(C(F)(F)F)cc3F)c2cc1OC | 0.008 | 0.23 | 20 | – | – | – | – | –
COc1cc2c(=O)c(C(=O)c3ccc(C)cc3)cn(Cc3ccc(Cl)cc3)c2cc1OC | 1.1 | 11.7 | 15.5 | – | – | – | – | –
COc1cc2c(=O)c(COCc3ccc(Cl)cc3)cn(Cc3ccccc3)c2cc1OC | 100 | – | – | Not Active | Not Active | – | – | –
O=C(OCc1ccc(Cl)cc1)c1cn(Cc2ccc(Cl)cc2)c2cc(N3CCOCC3)c(F)cc2c1=O | 0.02 | 1.7 | > 12 | – | – | – | – | –
COc1cc2c(=O)c(C(=O)c3ccc(C)cc3)cn(CC3CC3)c2cc1OC | 120 | – | – | Not Active | Not Active | – | – | –
COc1cc2c(=O)c(C(=O)c3ccc(C)cc3)cn(Cc3ccc(N)cc3)c2cc1OC | 140 | – | – | Not Active | Not Active | – | – | –
COc1cc2c(=O)c(C(=O)OCc3ccccc3C)cn(Cc3ccc(C(F)(F)F)cc3F)c2cc1OC | 0.015 | 0.71 | 31 | – | – | – | – | –
COc1cc2c(=O)c(C(=O)c3ccc(C)cc3)cn(Cc3ccc(S(C)(=O)=O)cc3)c2cc1OC | 0.5 | 25.3 | > 50 | – | – | – | – | –
COc1cc2c(=O)c(C(=O)c3ccc(C)cc3)cn(CCCc3ccccc3)c2cc1OC | 2.2 | – | – | Not Active | Not Active | – | – | –
CN1CCN(c2cc3c(cc2F)c(=O)c(NC(=O)NCc2ccc(Cl)cc2)cn3Cc2ccc(Cl)cc2)CC1 | > 150 | – | – | Not Active | Not Active | – | – | –
CN1CCN(c2cc3c(cc2F)c(=O)c(NC(=O)Cc2ccccc2)cn3Cc2ccc(Cl)cc2)CC1 | 4.6 | – | – | Not Active | Not Active | – | – | –
CN(Cc1ccc(Cl)cc1)C(=O)c1cn(Cc2ccc(Cl)cc2)c2cc(N3CCOCC3)c(F)cc2c1=O | 330 | – | – | Not Active | Not Active | – | – | –
CCOC(=O)c1cn(Cc2ccc(Cl)cc2)c2cc(OC)c(OC)cc2c1=O | 16 | > 15 | > 15 | – | – | – | – | –
COc1cc2c(=O)c(C(=O)c3ccc(C)cc3)cn(CCc3ccccc3)c2cc1OC | 110 | – | – | Not Active | Not Active | – | – | –
